From ChEMBL document CHEMBL3997850 (ACS Med Chem Lett, 2017)
The source made the active and inactive calls.

How the values were obtained:
[1] = system: Liver; assay: Intrinsic clearance in rat hepatic S9 fraction at 5 uM in presence of UDPGA/NADPH measured over 30 mins by LC/MS analysis; format: ADME, tissue-based; details: s9, 0.5 h
Outline: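 Rat hepatic S9 (2 mg/mL protein) with compound 5 µM, 50 mM Tris-HCl pH 7.5, 8 mM MgCl2, 2 mM NADPH, 2 mM UDPGA, 12.7 µM alamethicin, 37 °C. Reaction started with S9. Aliquots taken over 0–30 min, quenched with acetonitrile, analyzed by LC/MS.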

[2] = Permeability across apical to basolateral side in human Caco2 cells at 50 uM after 120 mins by LC/MS analysis; format: ADME, cell-based; details: Caco-2, read-out: permeability
Outline: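 Caco-2 cells (passages 21–45) seeded at 4,000/well on PET transwell filters and used 21–26 days after seeding. Monolayers accepted at TEER ≥300 Ω·cm² and run in Hank's balanced salt solution. After 120 min incubation, receiver-side sample taken, acetonitrile-precipitated, quantified by LC/MS.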

[3] = target: T1, Indoleamine 2,3-dioxygenase 1 (Homo sapiens, UniProt P14902); assay: Inhibition of IDO1 in IFN-gamma-stimulated human HeLa cells assessed as decrease in kynurenine levels after 48 hrs; format: cell-based
T1 sequence (P14902 whole entry): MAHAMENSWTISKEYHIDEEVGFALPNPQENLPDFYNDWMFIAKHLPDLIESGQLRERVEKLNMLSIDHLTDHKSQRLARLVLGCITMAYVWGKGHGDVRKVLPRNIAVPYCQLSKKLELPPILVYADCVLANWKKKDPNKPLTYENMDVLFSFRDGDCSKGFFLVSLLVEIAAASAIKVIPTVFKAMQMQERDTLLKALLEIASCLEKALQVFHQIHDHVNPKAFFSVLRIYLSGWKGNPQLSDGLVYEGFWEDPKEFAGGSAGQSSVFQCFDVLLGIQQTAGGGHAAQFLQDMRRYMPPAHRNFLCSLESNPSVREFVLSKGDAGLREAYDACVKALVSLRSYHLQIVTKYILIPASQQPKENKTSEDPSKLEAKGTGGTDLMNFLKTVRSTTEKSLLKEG

[4] = system: Liver; assay: Intrinsic clearance in rat hepatic S9 fraction at 5 uM in presence of UDPGA measured over 30 mins by LC/MS analysis; format: ADME; details: s9, 0.5 h
[5] = system: Plasma; assay: Fraction unbound in human plasma after 2 hrs by equilibrium dialysis method; format: ADME, cell-free
Outline: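 Equilibrium dialysis of human plasma (1 mL) containing compound against 1 mL 0.133 M phosphate buffer pH 7.4. Membrane cut-off 10,000 Da, teflon cells rotated at 12 rpm for 2 h at 37 °C. Recovered volumes weighed and matrix-matched 1:1. Acetonitrile precipitation, LC/MS/MS of both sides.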

[6] = target: T1, Indoleamine 2,3-dioxygenase 1; assay: Inhibition of human N-terminal His-tagged IDO1 expressed in Escherichia coli using D-Trp as substrate
[7] = system: CT26; assay: Antitumor activity against mouse CT26 cells allografted in po dosed Balb/c nu/nu mouse assessed as tumor growth inhibition; format: functional, organism-based
[8] = system: Mus musculus; assay: In vivo inhibition of IDO1 in wild type C57BL/6 mouse assessed as reduction in kynurenine levels in plasma at 50 mg/kg, po qd after 8 hrs by LC/MS/MS analysis; format: functional, organism-based
Outline: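 Fed C57BL/6 mice given a single dose; food then removed. At various timepoints, blood taken by cardiac puncture. Plasma diluted 10-fold in water, TCA protein precipitation, then LC/MS/MS for tryptophan, kynurenine (linear 20–10,000 nM kynurenine, 200–100,000 nM tryptophan) and drug, against aqueous standards.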

[9] = system: CT26; assay: Antitumor activity against mouse CT26 cells allografted in immunocompetent Balb/c mouse assessed as reduction in tumor growth at 30 mg/kg, po measured on day 24 relative to vehicle-treated control; format: functional
[10] = AUC in mouse CT26 cells allografted immunocompetent Balb/c mouse model at 30 mg/kg, po by LC/MS/MS analysis; format: ADME, organism-based; details: in vivo
[11] = Half life in cynomolgus monkey at 10 mg/kg, po by LC/MS/MS analysis; format: ADME, organism-based, Macaca fascicularis; details: in vivo
Outline: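 Male cynomolgus monkeys given 4 mg/kg IV (5% DMAC, 40% propylene glycol in saline) or 10 mg/kg orally (0.5% methylcellulose). EDTA plasma collected pre-dose through 24 h. Acetonitrile protein precipitation, then LC/MS/MS quantification, linear 2–10000 nM. PK parameters by standard non-compartmental methods.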

[12] = system: Rattus norvegicus; assay: AUC in rat at 5 mg/kg, iv or 5 mg/kg, po by LC/MS/MS analysis; format: ADME, organism-based; details: in vivo
Outline: (§1)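 Male rats, 5 mg/kg IV in 10% DMAC/saline or 5 mg/kg oral in 0.5% aqueous methylcellulose. Plasma (EDTA) sampled pre-dose to 24 h. Quantified by acetonitrile precipitation and LC/MS/MS (2–10000 nM range, 0.1 mL). Non-compartmental analysis of concentration–time data.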

[13] = Half life in rat at 5 mg/kg, po by LC/MS/MS analysis; format: ADME, organism-based; details: in vivo; outline: as §1

Row | CLH [1] [mL/min/kg] | Papp A→B at 2 h, 50 µM [2] [×10⁻⁶ cm/s] | IC50 [3] [nM] | CLH [4] [mL/min/kg] | Fu [5] [%] | IC50 [6] [nM] | AUC [10] [µM·h] | half-life [11] [h] | AUC [12] [µM·h] | half-life [13] [h] | Structure (SMILES) | TGI [7] | inhibition [8] | Efficacy [9] [%]
1 | > 36.7 | 31 | 22 | > 36.7 | 2.3 | 170 |  |  |  |  | OCCNc1nonc1/C(=N/O)Nc1ccc(F)c(Br)c1 |  |  | 
2 | 33 | 19 | 17 | 15 | 4.4 | 210 |  |  |  |  | CC(=O)NCCNc1nonc1/C(=N/O)Nc1ccc(F)c(Br)c1 |  |  | 
3 | > 36.7 | 44 | 100 | > 36.7 | 0.9 | 200 |  |  |  |  | COCCNc1nonc1/C(=N/O)Nc1ccc(F)c(Br)c1 |  |  | 
4 | 25 | 24 | 16 | 12 | 2.4 | 100 |  |  |  |  | CS(=O)(=O)NCCNc1nonc1C(=NO)Nc1ccc(F)c(Br)c1 |  |  | 
5 | > 36.7 |  | 14 | > 36.7 |  | 100 |  |  |  |  | CNc1nonc1/C(=N/O)Nc1ccc(F)c(Br)c1 |  |  | 
6 | 15 | 1.8 | 98 | 18.3 | 6.1 | 290 |  |  |  |  | NCCNc1nonc1/C(=N/O)Nc1ccc(F)c(Br)c1 |  |  | 
7 | > 36.7 |  | 35 | 23.3 |  | 180 |  |  |  |  | CCNc1nonc1/C(=N/O)Nc1ccc(F)c(Br)c1 |  |  | 

Further lines, the compound ahead of its results:

Row | Structure (SMILES) | CLH [1] [mL/min/kg] | Papp A→B at 2 h, 50 µM [2] [×10⁻⁶ cm/s] | IC50 [3] [nM] | CLH [4] [mL/min/kg] | Fu [5] [%] | IC50 [6] [nM] | AUC [10] [µM·h] | half-life [11] [h] | AUC [12] [µM·h] | half-life [13] [h] | TGI [7] | inhibition [8] | Efficacy [9] [%]
8 | NS(=O)(=O)NCCNc1nonc1/C(=N/O)Nc1ccc(F)c(Br)c1 [EPACADOSTAT] |  |  |  |  |  |  |  |  |  |  | inactive | Active | 56
9 | Nc1nonc1C(=Nc1ccc(F)c(Br)c1)NO | 23.3 |  | 10 | > 36.7 |  | 50 |  |  |  |  |  |  | 
10 | CN(C)c1nonc1/C(=N/O)Nc1ccc(F)c(Br)c1 | > 36.7 |  | > 5000 | > 36.7 |  | > 5000 |  |  |  |  |  |  | 
11 | Nc1nonc1C(=NO)Nc1ccc(F)c(Cl)c1 | > 36.7 |  |  | > 36.7 |  |  |  |  |  |  |  |  | 
12 | O/N=C(\Nc1ccc(F)c(Br)c1)c1nonc1NCc1ccccc1 | > 36.7 |  | 280 | 35 | < 0.5 | 230 |  |  |  |  |  |  | 
13 | NS(=O)(=O)NCCNc1nonc1C(=NO)Nc1ccc(F)c(Cl)c1 | 13 | 4.3 | 11 | 8.3 | 3.8 | 120 | 15.1 | 4 | 3.3 | 2.7 |  |  | 13
